{"source": "ChEMBL document CHEMBL4339251", "about": "“Prenylated Bibenzyls from the Chinese Liverwort Radula constricta and Their Mitochondria-Derived Paraptotic Cytotoxic Activities” (J Nat Prod, 2019)", "key": {"NCI-H1299 [1]": {"tested_on": "NCI-H1299", "experiment": "Induction of mitochondria-derived paraptosis in human NCI-H1299 cells assessed as formation of fusion among swollen mitochondria after 6 to 24 hrs by Mito-Tracker staining based fluorescence microscopy", "type": "functional, cell-based", "in_short": "(§1)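 Live-cell imaging. Treated cells on coverslips were stained with Mito-Tracker Red (100 nM) at 37 °C for 30 min, washed three times with PBS and stained with Hoechst 33342 (10 μg/mL) for 15 min. Images were taken by confocal or fluorescence microscopy at the indicated times.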"}, "U-251": {"tested_on": "U-251", "experiment": "Cytotoxicity in human U251 cells assessed as reduction in cell viability incubated for 48 hrs by MTT assay", "type": "functional, cell-based", "conditions": "U-251, 48 h", "in_short": "(§2)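 MTT viability. U251 and NCI-H1299 were grown in DMEM, the other lines in RPMI 1640, each with 10% FBS, penicillin and streptomycin, at 37 °C in 5% CO2. Cells were seeded in 96-well plates overnight and exposed to a range of concentrations. MTT (5 mg/mL) was added for 4 h, formazan was dissolved in DMSO and absorbance read at 570 nm. Three independent experiments.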"}, "NCI-H1299 [2]": {"tested_on": "NCI-H1299", "experiment": "Induction of cytoplasmic vacuolization in human NCI-H1299 cells at 10 uM treated for 3 hrs after pre-treatment with pan-caspase inhibitor Z-VAD-FMK for 1 hr by optical microscopy", "type": "functional, cell-based", "in_short": "(§3)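 Caspase-inhibitor morphology. Cells were treated with DMSO, 20 μM Z-VAD-FMK, 10 μM compound, or the combinations for 3 h, then imaged by optical microscopy.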"}, "A549 [3]": {"tested_on": "A549", "experiment": "Induction of mitochondria-derived paraptosis in human A549 cells assessed as formation of fusion among swollen mitochondria after 6 to 24 hrs by Mito-Tracker staining based fluorescence microscopy", "type": "functional, cell-based", "in_short": "as §1"}, "NCI-H1299 [4]": {"tested_on": "NCI-H1299", "experiment": "Induction of apoptosis in human NCI-H1299 cells assessed as necrotic cells at 10 uM by annexinV-FITC and propidium iodide staining based flow cytometric analysis (reference value: 3.17%)", "type": "functional"}, "NCI-H1299 [5]": {"tested_on": "NCI-H1299", "experiment": "Induction of mitochondria-derived paraptosis in human NCI-H1299 cells assessed as induction of HMGB1 translocation from nucleus to cytoplasm at 10 uM incubated for 24 hrs by immunofluorescence staining", "type": "functional, cell-based", "in_short": "(§4)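 HMGB1 immunofluorescence. Cells were treated at 10 μM for 24 h, fixed in 4% paraformaldehyde for 30 min, permeabilised with 0.3% Triton X-100 for 15 min and blocked with 5% BSA for 30 min. Anti-HMGB1 was applied at 4 °C overnight and the secondary antibody at 37 °C for 1 h. Nuclei were counterstained with DAPI and cells imaged by confocal microscopy.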"}, "A549 [6]": {"tested_on": "A549", "experiment": "Induction of apoptosis in human A549 cells assessed as necrotic cells at 20 uM by annexinV-FITC and propidium iodide staining based flow cytometric analysis (reference value: 1.44%)", "type": "functional"}, "NCI-H1299 [7]": {"tested_on": "NCI-H1299", "experiment": "Induction of mitochondria-derived paraptosis in human NCI-H1299 cells assessed as reduction in intensity of mitochondria fluorescence up to 24 hrs by Mito-Tracker staining based fluorescence microscopy", "type": "functional, cell-based", "in_short": "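Mitochondrial fluorescence. After treatment for the indicated times, cells were stained with Mito-Tracker Red (100 nM) and 10 000 cells per sample were analysed by flow cytometry. Cells with decreased red fluorescence were gated as \"pale\" cells.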"}, "A549 [8]": {"tested_on": "A549", "experiment": "Induction of cytoplasmic vacuolization in human A549 cells at 10 uM treated for 3 hrs after pre-treatment with pan-caspase inhibitor Z-VAD-FMK for 1 hr by optical microscopy", "type": "functional, cell-based", "in_short": "as §3"}, "MCF7": {"tested_on": "MCF7", "experiment": "Cytotoxicity in human MCF7 cells assessed as reduction in cell viability incubated for 48 hrs by MTT assay", "type": "functional, cell-based", "conditions": "MCF7, 48 h", "in_short": "as §2"}, "A549 [9]": {"tested_on": "A549", "experiment": "Induction of ROS generation in human A549 cells after 1 hr by DCFH-DA staining based flow cytometry relative to untreated control", "type": "functional", "in_short": "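ROS by flow cytometry. Cells were exposed for the indicated times, then stained with DCFH-DA (10 μM). DCF mean fluorescence intensity was compared with untreated control. Mean ± SD, n = 3.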"}, "A549 [10]": {"tested_on": "A549", "experiment": "Induction of mitochondria-derived paraptosis in human A549 cells assessed as induction of HMGB1 translocation from nucleus to cytoplasm at 10 uM incubated for 24 hrs by immunofluorescence staining", "type": "functional, cell-based", "in_short": "as §4"}, "A549 [11]": {"tested_on": "A549", "experiment": "Cytotoxicity in human A549 cells assessed as reduction in cell viability at 5 uM incubated for 24 hrs in presence of pan-caspase inhibitor Z-VAD-FMK by MTT assay", "type": "functional, cell-based"}, "A549 [12]": {"tested_on": "A549", "experiment": "Induction of apoptosis in human A549 cells assessed as early apoptotic cells at 10 uM by annexinV-FITC and propidium iodide staining based flow cytometric analysis (reference value: 1.47%)", "type": "functional"}}, "note": "Activity calls are given as the source filed them. The rule behind the calls is not given here.", "data": [{"smiles": "COC(=O)c1c(CCc2ccccc2)cc(O)c(CC=C(C)C)c1O", "values": [{"measurement": "Activity", "setting": "NCI-H1299 [1]", "result": "Active"}, {"measurement": "IC50", "setting": "U-251", "result": 9, "unit": "µM"}, {"measurement": "Activity", "setting": "NCI-H1299 [2]", "result": "Active"}, {"measurement": "Activity", "setting": "A549 [3]", "result": "Active"}, {"measurement": "Activity", "setting": "NCI-H1299 [4]", "result": 3.75, "unit": "%"}, {"measurement": "Activity", "setting": "NCI-H1299 [5]", "result": "Active"}, {"measurement": "Activity", "setting": "A549 [6]", "result": 1.73, "unit": "%"}, {"measurement": "Activity", "setting": "NCI-H1299 [7]", "result": "Active"}, {"measurement": "Activity", "setting": "A549 [8]", "result": "Active"}, {"measurement": "IC50", "setting": "MCF7", "result": 10.2, "unit": "µM"}, {"measurement": "fold change (FC)", "setting": "A549 [9]", "result": 20}, {"measurement": "Activity", "setting": "A549 [10]", "result": "Active"}, {"measurement": "Activity", "setting": "A549 [11]", "result": "Active"}, {"measurement": "Activity", "setting": "A549 [12]", "result": 0.75, "unit": "%"}]}]}
